The values below come from ChEMBL document CHEMBL2417499, “Structure-activity relationship studies of Niemann-Pick type C1-like 1 (NPC1L1) ligands identified by screening assay monitoring pharmacological chaperone effect” (Bioorg Med Chem, 2013).

Data set [1] has as its system HEK293. In words: Binding affinity to human GFP-tagged NPC1L1 L1072T/L1168I mutant expressed in HEK293 cells assessed as localization to endoplasmic reticulum and plasma membrane at 10 uM after 24 hrs by fluorescence microscopic analysis. The class given is cell-based. In a few lines: (§1)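 HEK293 cells stably expressing NPC1L1-GFP mutant from a CMV promoter, kept under G418 (0.4 mg/mL). Seeded at 6,000 cells/well on poly-lysine-coated glass in DMEM with 1% FBS. Dosed next day in 0.1% DMSO final for 24 h, then fixed in 3.7% formaldehyde and imaged at ×100. Each cell in 25 images scored ER 0 to PM 1; mean reported as % plasma membrane localization.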

Data set [2] relates to HEK293. In words: Binding affinity to human GFP-tagged NTD-deleted NPC1L1 L1072T/L1168I mutant expressed in HEK293 cells assessed as localization to plasma membrane at 10 uM after 24 hrs by fluorescence microscopic analysis. The class given is cell-based. In outline:
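HEK293 cells stably expressing the GFP-tagged NTD-deleted mutant were treated for 24 h with 0.1% final DMSO, then fixed in 3.7% formaldehyde. Cells were imaged at ×100 and scored from ER (0) to PM (1) over 25 images, reported as % plasma membrane localization.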

Data set [3] addresses T1, NPC intracellular cholesterol transporter 1 (Homo sapiens) (UniProt O15118).
T1 sequence (whole entry): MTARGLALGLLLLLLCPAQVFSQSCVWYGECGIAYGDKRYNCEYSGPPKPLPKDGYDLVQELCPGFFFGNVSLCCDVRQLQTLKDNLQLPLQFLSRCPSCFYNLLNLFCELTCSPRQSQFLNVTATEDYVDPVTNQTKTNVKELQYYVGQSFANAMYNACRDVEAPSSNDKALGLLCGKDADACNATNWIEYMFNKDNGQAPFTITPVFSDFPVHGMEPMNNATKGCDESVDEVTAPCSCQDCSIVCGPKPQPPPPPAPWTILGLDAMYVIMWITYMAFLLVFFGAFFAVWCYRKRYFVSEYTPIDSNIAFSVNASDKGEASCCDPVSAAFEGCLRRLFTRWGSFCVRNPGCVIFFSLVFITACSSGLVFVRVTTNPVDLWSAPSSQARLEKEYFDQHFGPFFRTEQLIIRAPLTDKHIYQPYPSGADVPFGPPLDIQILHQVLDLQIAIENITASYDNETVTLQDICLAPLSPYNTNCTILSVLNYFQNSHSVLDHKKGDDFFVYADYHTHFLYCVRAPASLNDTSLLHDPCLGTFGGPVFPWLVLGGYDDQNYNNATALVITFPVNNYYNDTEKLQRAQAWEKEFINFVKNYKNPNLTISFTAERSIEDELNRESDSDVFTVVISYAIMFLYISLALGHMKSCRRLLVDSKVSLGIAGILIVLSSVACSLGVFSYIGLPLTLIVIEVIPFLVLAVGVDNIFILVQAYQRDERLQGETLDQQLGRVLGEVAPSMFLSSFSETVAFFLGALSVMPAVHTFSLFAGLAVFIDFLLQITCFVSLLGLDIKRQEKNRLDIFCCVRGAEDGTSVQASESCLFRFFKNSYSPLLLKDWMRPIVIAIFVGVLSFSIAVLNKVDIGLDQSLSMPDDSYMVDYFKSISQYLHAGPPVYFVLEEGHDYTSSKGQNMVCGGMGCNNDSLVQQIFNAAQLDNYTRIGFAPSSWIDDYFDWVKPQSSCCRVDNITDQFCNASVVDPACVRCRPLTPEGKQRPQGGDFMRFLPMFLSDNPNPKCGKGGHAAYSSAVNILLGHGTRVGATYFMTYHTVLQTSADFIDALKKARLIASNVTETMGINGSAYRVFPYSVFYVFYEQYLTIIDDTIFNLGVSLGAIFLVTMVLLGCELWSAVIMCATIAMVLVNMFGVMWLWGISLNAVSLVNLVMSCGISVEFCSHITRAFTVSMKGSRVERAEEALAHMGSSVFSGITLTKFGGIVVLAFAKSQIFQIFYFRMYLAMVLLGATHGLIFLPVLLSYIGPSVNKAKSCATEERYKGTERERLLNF
Briefly: (§2) Binding affinity to NPC1 (unknown origin).

The test system of data set [4] is HEK293. Briefly: Binding affinity to human GFP-tagged NPC1L1 L1072T/L1168I mutant expressed in HEK293 cells assessed as localization to endoplasmic reticulum and plasma membrane at 3 uM after 24 hrs by fluorescence microscopic analysis. In kind it is cell-based. In outline: as §1
Data set [5] deals with HEK293. In words: Cytotoxicity against HEK293 cells transfected with human GFP-tagged NPC1L1 L1072T/L1168I mutant. In kind it is cell-based.
In data set [6] the test system is HEK293. In words: Binding affinity to human GFP-tagged NPC1L1 L1072T/L1168I mutant expressed in HEK293 cells assessed as protein stabilization after 24 hrs by fluorescence assay. In kind it is cell-based. In a few lines:
(§3)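 Stable HEK293 lines were grown to 70% confluency in phenol red-free medium in 12-well plates and exposed to vehicle or compound for 24 h. Supernatant GFP fluorescence was read and normalized to BCA total protein, n = 3.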

Data set [7] has as its system HEK293. Briefly: Binding affinity to human GFP-tagged NTD-deleted NPC1L1 L1072T/L1168I mutant expressed in HEK293 cells assessed as protein stabilization after 24 hrs by fluorescence assay. The class given is cell-based. In outline:
as §3

In data set [8] the target is T2, NPC intracellular cholesterol transporter 1 (Homo sapiens, UniProt O15118).
T2 sequence (O15118 whole entry): T1 sequence (whole entry)
Described as §2.

A short description of data set [9]: Binding affinity to human GFP-tagged NTD-deleted NPC1L1 L1072T/L1168I mutant expressed in HEK293 cells assessed as localization to plasma membrane after 24 hrs by fluorescence microscopic analysis. In kind it is cell-based. In outline: (§4)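 HEK293 cells stably expressing the GFP-tagged construct (G418 0.4 mg/mL) were seeded at 6,000 cells/well in DMEM with 1% FBS on poly-lysine-coated glass. On day 2 they were treated for 24 h, final DMSO 0.1%. Cells were fixed in 3.7% formaldehyde and imaged at ×100. Across 25 images, cells were scored ER 0 to PM 1 and averaged as % plasma membrane localization. EC50 was taken from this score.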

Another data set is filed under the species Homo sapiens. In words: Selectivity ratio of EC50 for NPC1 (unknown origin) to EC50 for human GFP-tagged NPC1L1 L1072T/L1168I mutant.
Data set [10] is described as follows: Binding affinity to human GFP-tagged NPC1L1 L1072T/L1168I mutant expressed in HEK293 cells assessed as localization to endoplasmic reticulum and plasma membrane after 24 hrs by fluorescence microscopic analysis. The class given is cell-based. The conditions noted are these: read-out: EC50. In outline: as §4
In data set [11] the test system is HEK293. Briefly: Competitive binding affinity to human GFP-tagged NPC1L1 L1072T/L1168I mutant expressed in HEK293 cells assessed as localization to endoplasmic reticulum and plasma membrane at 0.01 to 10 uM after 24 hrs by fluorescence microscopic analysis in presence of N,N-(Dimethyl)-delta(5)-cholenamid-3beta-yl N,N-bis(2-hydroxyethyl)carbamate. In kind it is cell-based.

Each structure is given as a SMILES string. Active and inactive are the calls of the source. No cut-off for these calls is given here.

Consider `CCCCN(CCCC)C(=O)O[C@H]1CC[C@@]2(C)C(=CC[C@H]3[C@@H]4CC[C@H]([C@H](C)CCC(=O)N(C)C)[C@@]4(C)CC[C@@H]32)C1`, for which the result with HEK293 [1] and with HEK293 [2] was inactive.
In the case of `CC(C)CCC[C@@H](C)[C@H]1CC[C@H]2[C@@H]3C[C@@H](O)[C@@]4(O)C[C@@H](O)CC[C@]4(C)[C@H]3CC[C@]12C`, the result in [3] was Active. Moreover, the outcome in the data set on HEK293 [4] was inactive.
`CCN(CC)C(=O)CC[C@@H](C)[C@H]1CC[C@H]2[C@@H]3CC=C4C[C@@H](O)CC[C@]4(C)[C@H]3CC[C@]12C`: the Activity result in the data set with HEK293 [5] is “Toxic”.
Turning to `C[C@H](CCC(=O)N(C)C)[C@H]1CC[C@H]2[C@@H]3CC=C4C[C@@H](OC(=O)N(CCO)CCO)CC[C@]4(C)[C@H]3CC[C@]12C`, in the data set with HEK293 [6], the Activity entry was “Dose-dependent effect”. Moreover, the outcome with HEK293 [7] was Active. Also, the figures for the EC50 in [8], in data set [9] and in data set [10] were 1.6 µM, 1.7 µM and 0.65 µM, respectively. For the same molecule, in the data set filed under Homo sapiens, the Ratio EC50 was found to be 2.5.
`O=C1[C@H](CC[C@H](O)c2ccc(F)cc2)[C@@H](c2ccc(O)cc2)N1c1ccc(F)cc1`: the result in the data set with HEK293 [1] and in the data set on HEK293 [11] was inactive.

By EC50 is commonly meant the concentration that produces a half-maximal response.
